Laboratory results published in ChEMBL document CHEMBL1125826, “Synthesis and biological activity of 5-amino- and 5-hydroxyquinolones, and the overwhelming influence of the remote N1-substituent in determining the structure-activity relationship” (1991).
Values after ≈ are worked out from the molar mass of the structure shown.

Experiments:
Type in all cases: functional
Enterococcus faecalis = test: Antibacterial activity was determined against gram positive organism, Streptococcus faecalis MGH-2; conditions: Enterococcus faecalis; read-out: MIC
Summary of the method: (§1)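 MIC (µg/mL) by standard microtitration against a panel of 10 Gram-positive and Gram-negative organisms; values averaged from multiple experiments.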

Streptococcus pyogenes [1] = test: Antibacterial activity was determined against gram positive organism, Streptococcus pyogenes C203; conditions: Streptococcus pyogenes; read-out: MIC; summary of the method: as §1
Staphylococcus aureus [2] = test: Antibacterial activity was determined against gram positive organism, Staphylococcus aureus H228; conditions: Staphylococcus aureus; read-out: MIC; summary of the method: as §1
Bacteria [3] = test: Antibacterial activity was determined against gram negative organism, Providencia rettgeri. M1771; conditions: Bacteria; read-out: MIC; summary of the method: as §1
Staphylococcus aureus [4] = test: Antibacterial activity was determined against gram positive organism, Staphylococcus aureus UC76; summary of the method: as §1
[5] = target: DNA gyrase (Escherichia coli) (UniProt P0AES6+P0AES4); test: Minimum inhibitory concentration against Escherichia coli DNA-gyrase in supercoiling assay
Streptococcus pneumoniae = test: Antibacterial activity was determined against gram positive organism, Streptococcus pneumoniae SV-1; conditions: Streptococcus pneumoniae; read-out: MIC; summary of the method: as §1
Escherichia coli [6] = test: The in vivo potency was determined in female charles river CD-1 mice infected with Escherichia coli after peroral administration; conditions: for ED50: Escherichia coli, po, read-out: PD50
Summary of the method: (§2)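 Acute lethal systemic infection in female CD-1 mice, 16 mice per route; single dose given orally by gavage at the time of challenge; median protective dose (PD50, mg/kg) determined.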

Pseudomonas aeruginosa = test: Antibacterial activity was determined against gram negative organism, Pseudomonas aeruginosa UI-18; conditions: Pseudomonas aeruginosa; read-out: MIC; summary of the method: as §1
Enterobacter cloacae = test: Antibacterial activity was determined against gram negative organism, Enterobacter cloacae MA2646; conditions: Enterobacter cloacae; read-out: MIC
Escherichia coli [7] = test: Antibacterial activity was determined against gram negative organism, Escherichia coli vogel; conditions: Escherichia coli; read-out: MIC; summary of the method: as §1
Klebsiella pneumoniae = test: Antibacterial activity was determined against gram negative organism, Klebsiella pneumoniae MGH-2; conditions: Klebsiella pneumoniae; read-out: MIC; summary of the method: as §1
Streptococcus pyogenes [8] = test: The in vivo potency was determined in female charles river CD-1 mice infected with Streptococcus pyogenes after peroral administration; conditions: Streptococcus pyogenes, po; read-out: PD50; summary of the method: as §2
Escherichia coli [9] = test: The in vivo potency was determined in female charles river CD-1 mice infected with Escherichia coli after sc administration; conditions: Escherichia coli, sc; read-out: PD50
Summary of the method: (§3)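 Acute lethal systemic infection in female CD-1 mice, 16 mice per route; single subcutaneous dose given at the time of challenge; median protective dose (PD50, mg/kg) determined.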

Streptococcus pyogenes [10] = test: The in vivo potency was determined in female charles river CD-1 mice infected with Streptococcus pyogenes after sc administration; conditions: Streptococcus pyogenes, sc; read-out: PD50; summary of the method: as §3
Bacteria [11] = test: MIC ratio measured as the mean MICs of gram-negative bacteria
Summary of the method: (§4)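 Geometric mean of the microtitration MICs (µg/mL) over the Gram-negative organisms, and separately over the Gram-positive organisms, of the 10-strain panel; individual MICs averaged from multiple experiments.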

Bacteria [12] = test: MIC ratio measured as the mean MICs of gram-positive bacteria; summary of the method: as §4
[13] = Staphylococcus aureus, read-out: MIC

| SMILES | MIC (Enterococcus faecalis) [µg/mL] | MIC (Streptococcus pyogenes [1]) [µg/mL] | MIC (Staphylococcus aureus [2]) [µg/mL] | MIC (Bacteria [3]) [µg/mL] | MIC (Staphylococcus aureus [4]) [µg/mL] | MIC [5] [µg/mL] | MIC (Streptococcus pneumoniae) [µg/mL] | ED50 (Escherichia coli [6]) [mg/kg] | MIC (Pseudomonas aeruginosa) [µg/mL] | MIC (Enterobacter cloacae) [µg/mL] | MIC (Escherichia coli [7]) [µg/mL] | MIC (Klebsiella pneumoniae) [µg/mL] | ED50 (Streptococcus pyogenes [8]) [mg/kg] | ED50 (Escherichia coli [9]) [mg/kg] | ED50 (Streptococcus pyogenes [10]) [mg/kg] | Geometric mean MIC over Gram-negative bacteria (µg/mL) (Bacteria [11]) | Geometric mean MIC over Gram-positive bacteria (µg/mL) (Bacteria [12]) | MIC (Staphylococcus aureus [4]; [13]) [µg/mL] | PD50 (Escherichia coli [6]) [mg/kg] |
| --- | --- | --- | --- | --- | --- | --- | --- | --- | --- | --- | --- | --- | --- | --- | --- | --- | --- | --- | --- |
| CCNCC1CCN(c2c(F)c(N)c3c(=O)c(C(=O)O)cn(C4CC4)c3c2Cl)C1 (stereo unspecified) | 0.1 (≈ 0.236 µM) | 0.025 (≈ 0.0591 µM) | 0.1 (≈ 0.236 µM) | 0.8 (≈ 1.89 µM) | 0.025 (≈ 0.0591 µM) | 1 (≈ 2.36 µM) | 0.025 (≈ 0.0591 µM) | 32 | 1.6 (≈ 3.78 µM) | 0.2 (≈ 0.473 µM) | 0.1 (≈ 0.236 µM) | 0.4 (≈ 0.946 µM) | 31 | 3 | 4 |  |  |  |  |
| CC1COc2c(N3CCC(N)C3)c(F)cc3c(=O)c(C(=O)O)cn1c23 (stereo unspecified) | 1.6 (≈ 4.61 µM) | 0.2 (≈ 0.576 µM) | 1.6 (≈ 4.61 µM) | 0.8 (≈ 2.3 µM) | 0.1 (≈ 0.288 µM) | 0.75 (≈ 2.16 µM) | 0.8 (≈ 2.3 µM) | 29 | 0.4 (≈ 1.15 µM) | 0.4 (≈ 1.15 µM) | 0.4 (≈ 1.15 µM) | 0.4 (≈ 1.15 µM) |  | 2 |  | 0.46 | 0.53 |  |  |
| CC1CN(c2c(F)cc3c(=O)c(C(=O)O)cn(C4CC4)c3c2Cl)CCN1 (stereo unspecified) | 0.2 (≈ 0.527 µM) | 0.2 (≈ 0.527 µM) | 0.2 (≈ 0.527 µM) | 0.2 (≈ 0.527 µM) |  | 2.5 (≈ 6.58 µM) | 0.2 (≈ 0.527 µM) | 0.6 | 0.8 (≈ 2.11 µM) | 0.025 (≈ 0.0658 µM) | 0.025 (≈ 0.0658 µM) | 0.05 (≈ 0.132 µM) | 6 | 0.2 | 3 | 0.087 | 0.15 | 0.05 (≈ 0.132 µM) |  |
| CC1CN(c2c(F)cc3c(=O)c(C(=O)O)cn(C4CC4)c3c2F)CC(C)N1 (stereo unspecified) | 0.4 (≈ 1.06 µM) | 0.4 (≈ 1.06 µM) | 0.2 (≈ 0.53 µM) | 0.2 (≈ 0.53 µM) |  | 2.5 (≈ 6.62 µM) | 0.4 (≈ 1.06 µM) |  | 0.4 (≈ 1.06 µM) | 0.05 (≈ 0.132 µM) | 0.05 (≈ 0.132 µM) | 0.1 (≈ 0.265 µM) |  | 0.4 |  | 0.11 | 0.23 | 0.05 (≈ 0.132 µM) | 0.8 |
| CCNCC1CCN(c2cc3c(cc2F)c(=O)c(C(=O)O)cn3C2CC2)C1 (stereo unspecified) | 0.2 (≈ 0.536 µM) | 0.05 (≈ 0.134 µM) | 0.4 (≈ 1.07 µM) | 0.8 (≈ 2.14 µM) |  | 1 (≈ 2.68 µM) | 0.2 (≈ 0.536 µM) | 35 | 1.6 (≈ 4.28 µM) | 0.4 (≈ 1.07 µM) | 0.2 (≈ 0.536 µM) | 0.2 (≈ 0.536 µM) |  | 2 |  | 0.46 | 0.1 | 0.013 (≈ 0.0348 µM) |  |
| Nc1c(F)c(N2CCC(N)C2)cc2c1c(=O)c(C(=O)O)cn2C1CC1 (stereo unspecified) | 0.05 (≈ 0.144 µM) | 0.05 (≈ 0.144 µM) | 0.1 (≈ 0.289 µM) | 0.05 (≈ 0.144 µM) |  | 2 (≈ 5.77 µM) | 0.025 (≈ 0.0722 µM) | 8 | 0.4 (≈ 1.15 µM) | 0.013 (≈ 0.0375 µM) | 0.013 (≈ 0.0375 µM) | 0.025 (≈ 0.0722 µM) | 110 | 0.7 | 6 | 0.038 | 0.044 | 0.025 (≈ 0.0722 µM) |  |
| CCNCC1CCN(c2c(F)cc3c(=O)c(C(=O)O)cn(C4CC4)c3c2Cl)C1 (stereo unspecified) | 0.013 (≈ 0.0319 µM) | 0.006 (≈ 0.0147 µM) | 0.013 (≈ 0.0319 µM) | 0.2 (≈ 0.49 µM) |  | 0.25 (≈ 0.613 µM) | 0.003 (≈ 0.00736 µM) | 4 | 0.8 (≈ 1.96 µM) | 0.05 (≈ 0.123 µM) | 0.05 (≈ 0.123 µM) | 0.1 (≈ 0.245 µM) |  | 1 |  | 0.13 | 0.006 | 0.003 (≈ 0.00736 µM) |  |
| CC1CN(c2c(F)c(O)c3c(=O)c(C(=O)O)cn(C4CC4)c3c2F)CCN1 (stereo unspecified) | 0.8 (≈ 2.11 µM) | 0.4 (≈ 1.05 µM) | 0.8 (≈ 2.11 µM) | 0.2 (≈ 0.527 µM) |  | 0.5 (≈ 1.32 µM) | 0.4 (≈ 1.05 µM) | 2 | 1.6 (≈ 4.22 µM) | 0.1 (≈ 0.264 µM) | 0.05 (≈ 0.132 µM) | 0.2 (≈ 0.527 µM) | > 50 | 0.8 | > 50 | 0.2 | 0.4 | 0.1 (≈ 0.264 µM) |  |
